In ChEMBL document CHEMBL1156237, “Antiviral activity of benzimidazole derivatives. II. Antiviral activity of 2-phenylbenzimidazole derivatives” (Bioorg Med Chem, 2010):
The source made the active and inactive calls.

Key:
[1] = Selectivity index, ratio of CC50 for MDBK cells to EC50 for Bovine viral diarrhea virus NADL; format: toxicity, cell-based; settings: cattle, read-out: Ratio CC50/EC50
[2] = Cytotoxicity against human MT4 cells after 96 hrs by MTT assay; format: cell-based; settings: MT4 cells
In short: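 Exponentially growing MT-4 cells at 1 × 10^5 cells/mL in RPMI-1640 with 10% FCS, exposed to serial compound dilutions at 37 °C, 5% CO2. Viability by MTT after 96 h; CC50 is the concentration reducing viability of mock-infected cells by 50%.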

[3] = Cytotoxicity against MDBK cells after 48 to 96 hrs by MTT assay; format: cell-based, Bos taurus; settings: cattle, MDBK cells
In short: (§1)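 Cell seeding: MDBK at 6 × 10^5 cells/mL in MEM-E with 10% horse serum and 1 mM Na pyruvate; BHK at 1 × 10^6 cells/mL in MEM-E with 10% FBS. Serial compound dilutions, 37 °C, 5% CO2. Viability of mock-infected cells by MTT after 48–96 h; CC50 is the concentration reducing viability by 50%.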

[4] = Cytotoxicity against BHK cells after 48 to 96 hrs by MTT assay; format: cell-based, Mesocricetus auratus; settings: hamster; in short: as §1
[5] = Cytotoxicity against african green monkey Vero cells; format: cell-based; settings: chlorocebus sabaeus
In short: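 Vero 76 monolayers exposed to serial compound dilutions, run in parallel on the same 24-well plates as the plaque-reduction assays. CC50 is the concentration reducing viability of mock-infected cells by 50%.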

[6] = tested on: Human immunodeficiency virus 1; test: Antiviral activity against HIV1 3B infected in human MT4 cells assessed as protection from virus-induced cytopathogenicity after 4 days by MTT method; format: functional, organism-based
In short: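 MT-4 cells, 1 × 10^4/well in RPMI with or without serial compound dilutions, infected with HIV-1 IIIB, 100 CCID50 (m.o.i. 0.01). Protection from virus-induced cytopathogenicity read by MTT.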

[7] = tested on: Vesicular stomatitis virus; test: Antiviral activity against VSV Indiana lab infected in african green monkey Vero cells after 2 days by plaque reduction assay; format: functional, organism-based
[8] = tested on: Bovine viral diarrhea virus 1; test: Antiviral activity against Bovine viral diarrhea virus NADL infected in MDBK cells assessed as protection from virus-induced cytopathogenicity after 3 to 4 days by MTT method; format: functional, organism-based, Bovine viral diarrhea virus 1-NADL; settings: Bovine viral diarrhea virus isolates and strains, MDBK
In short: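 Cytopathogenicity protection assay. MDBK cells at 3 × 10^4/well, grown overnight to confluence. Infected with BVDV NADL at m.o.i. 0.01 in MEM-E with 0.5% inactivated FBS, 1 mM Na pyruvate and 1% kanamycin. Serial compound dilutions added after 1 h. After 3–4 days at 37 °C, viability read by MTT; EC50 is the concentration giving 50% protection.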

[9] = tested on: Yellow fever virus; test: Antiviral activity against Yellow fever virus 17D infected in BHK cells assessed as protection from virus-induced cytopathogenicity after 3 to 4 days by MTT method; format: functional, organism-based
[10] = tested on: Coxsackievirus B2; test: Antiviral activity against Human coxsackievirus B2 Ohio-1 infected in african green monkey Vero cells after 3 days by plaque reduction assay; format: functional, organism-based, Coxsackievirus B2 (strain Ohio-1); settings: Enterovirus B, Vero, 72 h
In short: (§2)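 Plaque reduction assay. Vero 76 cells at 2 × 10^5/well, grown overnight to confluence in D-MEM with 10% FBS. Infected 2 h with 50–100 PFU/well, unadsorbed virus removed. Overlay of D-MEM with 1% inactivated FBS and 0.75% methylcellulose, with or without serial compound dilutions. Incubated at 37 °C for 3 days (HSV-1 KOS, CVB-2 Ohio-1) or 5 days (RSV A2). Fixed and stained with crystal violet in 50% ethanol; plaques counted; EC50 by linear regression.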

[11] = tested on: Poliovirus 1; test: Antiviral activity against Polio virus type1 Sabin strain Chat infected in african green monkey Vero cells after 2 days by plaque reduction assay; format: functional, organism-based, Human poliovirus 1 strain Sabin; settings: Enterovirus C, 48 h
[12] = tested on: Human alphaherpesvirus 1; test: Antiviral activity against HSV1 KOS infected in african green monkey Vero cells after 3 days by plaque reduction assay; format: functional, organism-based; settings: Human alphaherpesvirus 1, KOS, 72 h; in short: as §2
[13] = Selectivity index, ratio of CC50 for human MT4 cells to EC50 for Bovine viral diarrhea virus NADL; format: toxicity, cell-based; settings: read-out: Ratio CC50/EC50
[14] = tested on: Respiratory syncytial virus; test: Antiviral activity against RSV A2 infected in african green monkey Vero cells after 5 days by plaque reduction assay; format: functional, organism-based; settings: for EC50: human respiratory syncytial virus, A2, Vero, 120 h; in short: as §2
[15] = tested on: Vaccinia virus; test: Antiviral activity against Vaccinia virus Elstree-Lister infected in african green monkey Vero cells after 3 days by plaque reduction assay; format: functional, organism-based; settings: Orthopoxvirus vaccinia; for EC50: 72 h
[16] = tested on: Mammalian orthoreovirus 1; test: Antiviral activity against Reovirus 1 3651 infected in BHK21 cells assessed as protection from virus-induced cytopathogenicity after 3 to 4 days by MTT method; format: functional, organism-based; settings: for Activity: BHK-21
[17] = Selectivity index, ratio of CC50 for african green monkey Vero cells to EC50 for Human coxsackievirus B2 Ohio-1; format: toxicity, cell-based; settings: read-out: Ratio CC50/EC50
[18] = Selectivity index, ratio of CC50 for human MT4 cells to EC50 for Human coxsackievirus B2 Ohio-1; format: toxicity, cell-based; settings: read-out: Ratio CC50/EC50

SMILES	CC50 at 96 h [2] [µM]	CC50 [3] [µM]	CC50 [4] [µM]	CC50 [5] [µM]	Activity [6]	Activity [7]	EC50 [8] [µM]	EC50 [9] [µM]	EC50 [10] [µM]	EC50 [11] [µM]	EC50 [12] [µM]	Activity [14]	Activity [15]	Activity [16]	selectivity ratio [17]	selectivity ratio [18]	other results
CCN(CC)CC(=O)Nc1ccc(-c2nc3cc(C(F)(F)F)ccc3[nH]2)cc1	8	13	23	24	inactive	inactive	2	7	> 24	> 24	24	–	–	–	–	–	selectivity ratio [1]: 6.5; selectivity ratio [13]: 4
CC(=O)Nc1ccc(-c2nc3cc(C(F)(F)F)ccc3n2C)cc1	15	46	> 100	> 100	inactive	inactive	> 46	> 100	2.5	14	49	inactive	inactive	inactive	> 40	6	–
CCC(=O)Nc1ccc(-c2nc3cc(C(F)(F)F)ccc3[nH]2)cc1	≥ 100	> 100	100	> 100	inactive	inactive	> 100	> 100	4	> 100	> 100	–	–	–	> 25	≥ 25	–
COc1cccc(-c2nc3cc(C(F)(F)F)ccc3[nH]2)c1	19	28	90	> 100	inactive	inactive	> 28	> 90	4	> 100	12	–	–	–	> 25	4.8	EC50 [14]: 7 µM; EC50 [15]: > 100 µM
O=C(CN1CCCC1)Nc1ccc(-c2nc3cc(C(F)(F)F)ccc3[nH]2)cc1	18	15	29	> 100	inactive	inactive	3	7	> 100	> 100	> 100	–	–	–	–	–	selectivity ratio [1]: 5; selectivity ratio [13]: 6
Oc1ccc(-c2nc3cc(C(F)(F)F)ccc3[nH]2)cc1	17	51	> 100	> 100	inactive	inactive	> 51	12	5	24	25	–	–	–	–	–	EC50 [14]: 20 µM; EC50 [15]: > 100 µM; EC50 ([16]; Mammalian orthoreovirus 1, 3651, BHK-21): 7 µM
O=C(CN1CCCC1)Nc1ccc(-c2nc3cc(Cl)c(Cl)cc3[nH]2)cc1	8	16	64	> 100	inactive	inactive	2.5	> 64	1.5	25	> 100	–	–	–	> 67	5.3	–
COc1cc(OC)cc(-c2nc3cc(C(F)(F)F)ccc3[nH]2)c1	19	> 100	> 100	> 100	inactive	inactive	> 100	> 100	3	> 100	> 100	–	–	–	> 33	6.3	EC50 [14]: 10 µM; EC50 [15]: > 100 µM
Nc1ccc(-c2nc3cc(C(F)(F)F)ccc3n2C23CC4CC(CC(C4)C2)C3)cc1	19	19	16	60	inactive	inactive	7	> 16	11	> 60	> 60	inactive	inactive	inactive	–	–	–
Cn1c(-c2ccc(NC(=O)CN3CCSCC3)cc2)nc2cc(C(F)(F)F)ccc21	10	> 100	> 100	> 100	inactive	inactive	8	46	22	> 100	> 100	inactive	inactive	inactive	–	–	–
Nc1ccc(-c2nc3cc(Cl)c(Cl)cc3[nH]2)cc1	17	7.5	30	≥ 100	inactive	inactive	1	> 30	11	> 100	28	–	–	–	–	–	selectivity ratio [1]: 7.5; EC50 [14]: 10 µM; selectivity ratio [13]: 17
CCC(=O)Nc1ccc(-c2nc3cc(C(F)(F)F)ccc3n2C23CC4CC(CC(C4)C2)C3)cc1	86	> 100	> 100	> 100	inactive	inactive	> 100	> 100	> 100	> 100	> 100	inactive	inactive	inactive	–	–	–
CCC(=O)Nc1ccc(-c2nc3cc(C(F)(F)F)ccc3n2C2CCCCC2)cc1	17	18	15	> 100	inactive	inactive	> 18	> 15	7	30	> 100	inactive	inactive	inactive	–	–	–
Cn1c(-c2ccc(NC(=O)CN3CCCC3)cc2)nc2cc(C(F)(F)F)ccc21	16	65	27	> 100	inactive	inactive	7	> 27	13	50	51	inactive	inactive	inactive	–	–	–
O=C(CN1CCN(c2ccccc2)CC1)Nc1ccc(-c2nc3cc(C(F)(F)F)ccc3n2C23CC4CC(CC(C4)C2)C3)cc1	> 100	> 100	> 100	> 100	inactive	inactive	> 100	> 100	27	> 100	> 100	inactive	inactive	inactive	–	–	–
Cn1c(-c2ccc(NC(=O)CN3CCN(c4ccccc4)CC3)cc2)nc2cc(C(F)(F)F)ccc21	1.5	1.4	100	30	inactive	inactive	> 1.4	> 100	3	2	> 30	inactive	inactive	inactive	–	–	–
